Assay results as given in ChEMBL document CHEMBL5344428, “Discovery, Crystallographic Studies, and Mechanistic Investigations of Novel Phenylalanine Derivatives Bearing a Quinazolin-4-one Scaffold as Potent HIV Capsid Modulators” (J Med Chem, 2023).

How the values were obtained:
[1] = tested on: Human immunodeficiency virus 1; test: Antiviral activity against HIV1 IIIB infected in human MT4 cells assessed as reduction in virus induced cytopathic effect measured after 5 days by MTT assay; type: functional, organism-based; details: Human immunodeficiency virus 1, IIIB, MT4, 120 h
Outline: (§1)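 MT-4 cells were infected with HIV-1 IIIB or HIV-2 ROD, and cell viability was read by MTT. […] Each value was run in at least triplicate and averaged from at least three independent experiments.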

[2] = Cytotoxicity against human MT4 cells assessed as reduction in cell viability incubated for 5 days by MTT assay; type: toxicity, cell-based; details: MT4 cells, time 5 day
Outline: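 Uninfected MT-4 cells were exposed to compound, and viability was read by the MTT method. […] Each value was run in at least triplicate and averaged from at least three independent experiments.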

[3] = tested on: Human immunodeficiency virus 2; test: Antiviral activity against HIV2 ROD infected in human MT4 cells assessed as reduction in virus induced cytopathic effect measured after 5 days by MTT assay; type: functional, organism-based; details: Human immunodeficiency virus 2, ROD, MT4, 120 h; outline: as §1
[4] = Selectivity index, ratio of CC50 for cytotoxicity against human MT4 cells to EC50 for antiviral activity against HIV1 IIIB infected in human MT4 cells; type: toxicity, cell-based; details: read-out: Ratio CC50/EC50
Outline: (§2)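 SI is CC50 divided by EC50. CC50 comes from MTT viability of uninfected MT-4 cells. EC50 comes from MTT-read protection of MT-4 cells infected with HIV-1 IIIB or HIV-2 ROD. Each value was run in at least triplicate.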

[5] = Selectivity ratio of EC50 for antiviral activity against HIV1 IIIB infected in human MT4 cells to EC50 for antiviral activity against HIV2 ROD infected in human MT4 cells; type: toxicity, cell-based
Outline: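 Ratio is EC50 against HIV-1 IIIB divided by EC50 against HIV-2 ROD. Both EC50 values come from MTT-read protection of infected MT-4 cells.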

[6] = Selectivity index, ratio of CC50 for cytotoxicity against human MT4 cells to EC50 for antiviral activity against HIV2 ROD infected in human MT4 cells; type: toxicity, cell-based; details: read-out: Ratio CC50/EC50; outline: as §2

COc1ccc(N(C)C(=O)[C@H](Cc2cc(F)cc(F)c2)NC(=O)CN(Cc2ccc(F)cc2)C(=O)Cc2c[nH]c3ccc(Br)cc23)cc1
EC50 [1]: 2.93 µM
CC50 at 120 h [2]: 17.8 µM
EC50 [3]: > 17.8 µM
selectivity ratio [4]: 6
Ratio EC50 [5]: < 0.16
selectivity ratio [6]: < 1

COc1ccc(-n2c(SCc3ccc(S(C)(=O)=O)cc3)nnc2[C@H](Cc2ccccc2)NC(=O)Cc2c(C)[nH]c3ccccc23)cc1
EC50 [1]: 2.43 µM
CC50 at 120 h [2]: 172 µM
EC50 [3]: 7.89 µM
selectivity ratio [4]: 71
Ratio EC50 [5]: 0.31
selectivity ratio [6]: 22

COc1ccc(-n2c(SCCC3OCCCO3)nnc2[C@H](Cc2ccccc2)NC(=O)Cc2c(C)[nH]c3ccccc23)cc1
EC50 [1]: 1.64 µM
CC50 at 120 h [2]: 32.3 µM
EC50 [3]: 6.65 µM
selectivity ratio [4]: 20
Ratio EC50 [5]: 0.25
selectivity ratio [6]: 5

COc1ccc(N(C)C(=O)[C@H](Cc2cc(F)cc(F)c2)NC(=O)CN2CCN(C(=O)Cc3c[nH]c4ccc(F)cc34)CC2=O)cc1
EC50 [1]: 5.89 µM
CC50 at 120 h [2]: 16.4 µM
EC50 [3]: 5.07 µM
selectivity ratio [4]: 2.78
Ratio EC50 [5]: 1.16
selectivity ratio [6]: 3.23

COc1ccc(N(C)C(=O)[C@H](Cc2ccccc2)NC(=O)Cn2ccc(NC(=O)c3cccc(F)c3)cc2=O)cc1
EC50 [1]: 18.9 µM
CC50 at 120 h [2]: 61.6 µM
EC50 [3]: 6.59 µM
selectivity ratio [4]: 3.26
Ratio EC50 [5]: 2.87
selectivity ratio [6]: 9.36

COc1ccc(N(C)C(=O)[C@H](Cc2ccccc2)NC(=O)CN2CCN(C(=O)Cc3c[nH]c4ccc(OC)cc34)CC2=O)cc1
EC50 [1]: 14.6 µM
CC50 at 120 h [2]: 104 µM
EC50 [3]: 16.9 µM
selectivity ratio [4]: 7.15
Ratio EC50 [5]: 0.86
selectivity ratio [6]: 6.15

COc1ccc(N(C)C(=O)[C@H](Cc2cc(F)cc(F)c2)NC(=O)CN2CCN(C(=O)Cc3c[nH]c4ccccc34)CC2=O)cc1
EC50 [1]: 29.4 µM
CC50 at 120 h [2]: 57.8 µM
EC50 [3]: 17.6 µM
selectivity ratio [4]: 1.97
Ratio EC50 [5]: 1.67
selectivity ratio [6]: 3.28

COc1ccc(-n2c([C@H](Cc3cc(F)cc(F)c3)NC(=O)CN3CCN(S(=O)(=O)c4ccc(N)cc4)CC3)nc3cc(S(C)(=O)=O)ccc3c2=O)cc1
EC50 [1]: 0.68 µM
CC50 at 120 h [2]: > 160 µM
EC50 [3]: 0.15 µM
selectivity ratio [4]: > 236
Ratio EC50 [5]: 4.53
selectivity ratio [6]: > 1040

COc1ccc(-n2c([C@H](Cc3ccccc3)NC(=O)CN3CCN(S(=O)(=O)c4ccc(N)cc4)CC3)nc3ccccc3c2=O)cc1
EC50 [1]: 0.64 µM
CC50 at 120 h [2]: > 187 µM
EC50 [3]: 0.15 µM
selectivity ratio [4]: > 291
Ratio EC50 [5]: 4.27
selectivity ratio [6]: > 1250

COC(=O)CSc1nnc([C@H](Cc2ccccc2)NC(=O)Cc2c(C)[nH]c3ccccc23)n1-c1ccc(OC)cc1
EC50 [1]: 3.01 µM
CC50 at 120 h [2]: 82.3 µM
EC50 [3]: 6.59 µM
selectivity ratio [4]: 27
Ratio EC50 [5]: 0.46
selectivity ratio [6]: 12

COc1ccc(-n2c(SCC(N)=O)nnc2[C@H](Cc2ccccc2)NC(=O)Cc2c(C)[nH]c3ccccc23)cc1
EC50 [1]: 0.88 µM
CC50 at 120 h [2]: 118 µM
EC50 [3]: 3.74 µM
selectivity ratio [4]: 135
Ratio EC50 [5]: 0.24
selectivity ratio [6]: 32

COc1ccc(N(C)C(=O)[C@H](Cc2ccccc2)NC(=O)Cn2ccc(N)cc2=O)cc1
EC50 [1]: 29.1 µM
CC50 at 120 h [2]: 261 µM
EC50 [3]: 19.7 µM
selectivity ratio [4]: 8.98
Ratio EC50 [5]: 1.47
selectivity ratio [6]: 13.2

COc1ccc(N(C)C(=O)[C@H](Cc2cc(F)cc(F)c2)NC(=O)CN2CCN(C(=O)c3ccc(NC(=O)C(F)(F)F)cc3)CC2=O)cc1
EC50 [1]: 13.7 µM
CC50 at 120 h [2]: 150 µM
EC50 [3]: 16.6 µM
selectivity ratio [4]: 10.9
Ratio EC50 [5]: 0.83
selectivity ratio [6]: 9.09

COc1ccc(N(C)C(=O)[C@H](Cc2ccccc2)NC(=O)Cn2ccc(NC(=O)c3ccccc3)cc2=O)cc1
EC50 [1]: 16.8 µM
CC50 at 120 h [2]: 86.5 µM
EC50 [3]: 4.86 µM
selectivity ratio [4]: 5.15
Ratio EC50 [5]: 3.46
selectivity ratio [6]: 17.8

COc1ccc(N(C)C(=O)[C@H](Cc2cc(F)cc(F)c2)NC(=O)CN(C(=O)Cc2ccc(B3OC(C)(C)C(C)(C)O3)cc2)C2CC2)cc1
EC50 [1]: 5.18 µM
CC50 at 120 h [2]: 89 µM
EC50 [3]: 9.71 µM
selectivity ratio [4]: 17
Ratio EC50 [5]: 0.53
selectivity ratio [6]: 9

COc1ccc(N(C)C(=O)[C@H](Cc2ccccc2)NC(=O)CN2CCN(C(=O)Cc3c[nH]c4ccc(F)cc34)CC2=O)cc1
EC50 [1]: 21.8 µM
CC50 at 120 h [2]: 90.1 µM
EC50 [3]: 4.52 µM
selectivity ratio [4]: 4.13
Ratio EC50 [5]: 4.83
selectivity ratio [6]: 19.9

COc1ccc(N(C)C(=O)[C@H](Cc2ccccc2)NC(=O)CN2CCN(C(=O)Cc3c[nH]c4ccccc34)CC2=O)cc1
EC50 [1]: 15 µM
CC50 at 120 h [2]: 112 µM
EC50 [3]: 4.89 µM
selectivity ratio [4]: 7.51
Ratio EC50 [5]: 3.06
selectivity ratio [6]: 23

COc1ccc(-n2c(SCC(F)F)nnc2[C@H](Cc2ccccc2)NC(=O)Cc2c(C)[nH]c3ccccc23)cc1
EC50 [1]: 2.54 µM
CC50 at 120 h [2]: 24.4 µM
EC50 [3]: 7.33 µM
selectivity ratio [4]: 10
Ratio EC50 [5]: 0.35
selectivity ratio [6]: 3

Nc1ccc(S(=O)(=O)N2CCN(CC(=O)N[C@@H](Cc3ccccc3)c3nc4ccccc4c(=O)n3-c3ccc(S(=O)(=O)N4CCOCC4)cc3)CC2)cc1
EC50 [1]: 0.15 µM
CC50 at 120 h [2]: > 159 µM
EC50 [3]: 0.1 µM
selectivity ratio [4]: > 1040
Ratio EC50 [5]: 1.5
selectivity ratio [6]: > 1560

COc1ccc(-n2c(S)nnc2[C@H](Cc2ccccc2)NC(=O)Cc2c(C)[nH]c3ccccc23)cc1
EC50 [1]: 4.94 µM
CC50 at 120 h [2]: 133 µM
EC50 [3]: 10.6 µM
selectivity ratio [4]: 27
Ratio EC50 [5]: 0.47
selectivity ratio [6]: 13

COc1ccc(-n2c([C@H](Cc3cc(F)cc(F)c3)NC(=O)CN3CCN(S(=O)(=O)c4ccc([N+](=O)[O-])cc4)CC3)nc3cc(Cl)ccc3c2=O)cc1
EC50 [1]: 0.59 µM
CC50 at 120 h [2]: > 163 µM
EC50 [3]: 0.4 µM
selectivity ratio [4]: > 278
Ratio EC50 [5]: 1.48
selectivity ratio [6]: > 403

COc1ccc(N(C)C(=O)[C@H](Cc2cc(F)cc(F)c2)NC(=O)CN(Cc2ccc(C#N)cc2)C(=O)Cc2c[nH]c3ccc(Br)cc23)cc1
EC50 [1]: 5.61 µM
CC50 at 120 h [2]: 87.6 µM
EC50 [3]: 15.7 µM
selectivity ratio [4]: 16
Ratio EC50 [5]: 0.36
selectivity ratio [6]: 6

C#CCSc1nnc([C@H](Cc2ccccc2)NC(=O)Cc2c(C)[nH]c3ccccc23)n1-c1ccc(OC)cc1
EC50 [1]: 2.05 µM
CC50 at 120 h [2]: 24.7 µM
EC50 [3]: 3.94 µM
selectivity ratio [4]: 12
Ratio EC50 [5]: 0.52
selectivity ratio [6]: 6

COc1ccc(-n2c([C@H](Cc3ccccc3)NC(=O)CN3CCN(S(=O)(=O)c4ccc(N)cc4)CC3)nc3cc(S(C)(=O)=O)ccc3c2=O)cc1
EC50 [1]: 3.84 µM
CC50 at 120 h [2]: > 168 µM
EC50 [3]: 0.35 µM
selectivity ratio [4]: > 43.7
Ratio EC50 [5]: 10.97
selectivity ratio [6]: > 481
